Reference: ChEMBL document CHEMBL1130346, “A new rational hypothesis for the pharmacophore of the active metabolite of leflunomide, a potent immunosuppressive drug” (J Med Chem, 1997)

Tests used:
[1] = organism: Mus musculus; assay: The compound was tested for in vitro mixed lymphocyte reaction.; format: functional, organism-based
Outline: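 Bidirectional murine MLR using BALB/c and DBA/2 splenocytes isolated on Ficoll-Hypaque. 5×10⁴ cells of each strain were cocultured in triplicate for 96 h with serial dilutions of compound (20 mM DMSO stock), with DMSO-matched controls. Medium was RPMI 1640 with 5% FBS. [³H]thymidine (1 µCi) was added for the last 18 h. IC50 is 50% inhibition of proliferation versus untreated cultures; at least three experiments.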

[2] = In vitro inhibition of lymphocyte activated CD71 antigens induced by monoclonal antibody; format: functional, Homo sapiens
Outline: (§1)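 Human PBMC from healthy donors, separated on Ficoll-Hypaque, at 10⁶ cells/mL in RPMI 1640 with 10% FBS. Cells were incubated with test compounds and stimulated with an optimal concentration of anti-CD3 mAb OKT3 for 24 h at 37 °C in 5% CO₂. CD2, CD25 and CD71 were read by immunofluorescence staining and flow cytometry. IC50 values came from at least two experiments, which differed by less than 10%.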

[3] = In vitro inhibition of lymphocyte activated CD25 antigens induced by monoclonal antibody; format: functional, Homo sapiens; outline: as §1
[4] = In vitro inhibition of lymphocyte activated CD2 antigens induced by monoclonal antibody; format: functional, Homo sapiens; outline: as §1
[5] = test system: Mus musculus; assay: Inhibition of paw edema formation in mouse after an ip dose of 10 mg/kg; Thickness of paw = 2.38+/-0.07 mm; format: functional; conditions: route intraperitoneal
[6] = organism: Mus musculus; assay: animal or person; conditions: ip, read-out: Inhibition
[7] = organism: Mus musculus; assay: animal or person; conditions: ip, read-out: Inhibition; remark: listed apart in the source
[8] = In vitro inhibition of expression of lymphocyte activated CD2 antigens induced by monoclonal antibody; format: functional; conditions: Homo sapiens; outline: as §1
[9] = In vitro inhibition of expression of lymphocyte activated CD25 antigens induced by monoclonal antibody; format: functional; conditions: Homo sapiens; outline: as §1
[10] = In vitro inhibition of expression of lymphocyte activated CD71 antigens induced by monoclonal antibody; format: functional; conditions: Homo sapiens; outline: as §1
[11] = test system: Mus musculus; assay: Inhibition of paw edema formation in mouse after an peroral dose of 10 mg/kg; Thickness of paw =2.45+/-0.14 mm; format: functional; conditions: route oral

## CCO/C(O)=C(/C(C)=O)C(=O)Nc1ccc(C(F)(F)F)cc1
[1]
  IC50: 71.6 µM
[2]
  IC50: 78.1 µM
[3]
  IC50: 96.4 µM
[4]
  IC50: 90.8 µM

## O=C1CCCC(O)=C1C(=O)Nc1ccc(C(F)(F)F)cc1
[1]
  IC50: 1.25 µM
[2]
  IC50: 11 µM
[3]
  IC50: 2.9 µM
[4]
  IC50: 2.9 µM

## O=C1COC(O)=C1C(=O)Nc1ccc(C(F)(F)F)cc1
[1]
  IC50: 45.9 µM
[2]
  IC50: > 100 µM
[3]
  IC50: > 100 µM
[4]
  IC50: 95.4 µM

## CC(O)=C(C(=O)Nc1ccc(C(F)(F)F)cc1)C(=O)Nc1ccc(C(F)(F)F)cc1
[1]
  IC50: 11.9 µM
[2]
  IC50: 18.8 µM
[3]
  IC50: 18.4 µM
[4]
  IC50: 15.3 µM

## O=C(Nc1ccc(C(F)(F)F)cc1)c1ccccc1O
[1]
  IC50: 1.65 µM
[2]
  IC50: 4.4 µM
[3]
  IC50: 2.4 µM
[5]
  inhibition in vivo at 10 mg/kg: 43%
[4]
  IC50: 3 µM

## O=C1CCC(O)=C1C(=O)Nc1ccc(C(F)(F)F)cc1
[1]
  IC50: 3.4 µM
[2]
  IC50: 66.5 µM
[3]
  IC50: 14.8 µM
[4]
  IC50: 13.8 µM

## C/C=C/C[C@@H](C)[C@@H](O)[C@H]1C(=O)N[C@@H](CC)C(=O)N(C)CC(=O)N(C)[C@@H](CC(C)C)C(=O)N[C@@H](C(C)C)C(=O)N(C)[C@@H](CC(C)C)C(=O)N[C@@H](C)C(=O)N[C@H](C)C(=O)N(C)[C@@H](CC(C)C)C(=O)N(C)[C@@H](CC(C)C)C(=O)N(C)[C@@H](C(C)C)C(=O)N1C [CYCLOSPORINE]
[6]
  inhibition in vivo at 50 mg/kg: 83%
[7]
  inhibition in vivo at 5 mg/kg: 48%

## Cc1oncc1C(=O)Nc1ccc(C(F)(F)F)cc1 [LEFLUNOMIDE]
[8]
  IC50: 126 µM
[1]
  IC50: 9.6 µM
[9]
  IC50: 130 µM
[10]
  IC50: > 100 µM
[11]
  inhibition in vivo at 10 mg/kg: 45%

## C/C(O)=C(\C#N)C(=O)Nc1ccc(C(F)(F)F)cc1 [TERIFLUNOMIDE]
[1]
  IC50: 41.3 µM
[2]
  IC50: 74.6 µM
[3]
  IC50: 89.9 µM
[4]
  IC50: 50.9 µM
